Calls of active or inactive are those of the source.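 How the source made its calls, unless noted: active means viability at or below 10% of carrier control in both of two separate runs; inconclusive means viability at or below 10% in only one of the two runs; inactive means the rest.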

Assay [1] in a line: Her2 expression decrease, cell viability multiplex – SKBR3 breast tumor cells, AlphaScreen, ATP viability, primary screen (AID 461;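 active means Her2 level under about 52% in both replicate screens, with viability over 70% of control, limit read from the data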;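 on Her2 level: lower value means less Her2 protein in the cells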;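 on viability: percent of carrier control wells set as 100% viability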). The settings on record: SKBR3 Her2 protein level, 18-24 h, measured here: SKBR3 viability, ATP luminescence, at 10 µM. (Bead proximity is the source of the signal in Alpha formats.)
The target of assay [2] is Receptor tyrosine-protein kinase erbB-2 (Homo sapiens) (UniProt P04626). Described as above. The settings on record: 18-24 h, at 10 µM, stronger effect = lower value.
Chain of Receptor tyrosine-protein kinase erbB-2 (Homo sapiens) (P04626 whole entry, looked up): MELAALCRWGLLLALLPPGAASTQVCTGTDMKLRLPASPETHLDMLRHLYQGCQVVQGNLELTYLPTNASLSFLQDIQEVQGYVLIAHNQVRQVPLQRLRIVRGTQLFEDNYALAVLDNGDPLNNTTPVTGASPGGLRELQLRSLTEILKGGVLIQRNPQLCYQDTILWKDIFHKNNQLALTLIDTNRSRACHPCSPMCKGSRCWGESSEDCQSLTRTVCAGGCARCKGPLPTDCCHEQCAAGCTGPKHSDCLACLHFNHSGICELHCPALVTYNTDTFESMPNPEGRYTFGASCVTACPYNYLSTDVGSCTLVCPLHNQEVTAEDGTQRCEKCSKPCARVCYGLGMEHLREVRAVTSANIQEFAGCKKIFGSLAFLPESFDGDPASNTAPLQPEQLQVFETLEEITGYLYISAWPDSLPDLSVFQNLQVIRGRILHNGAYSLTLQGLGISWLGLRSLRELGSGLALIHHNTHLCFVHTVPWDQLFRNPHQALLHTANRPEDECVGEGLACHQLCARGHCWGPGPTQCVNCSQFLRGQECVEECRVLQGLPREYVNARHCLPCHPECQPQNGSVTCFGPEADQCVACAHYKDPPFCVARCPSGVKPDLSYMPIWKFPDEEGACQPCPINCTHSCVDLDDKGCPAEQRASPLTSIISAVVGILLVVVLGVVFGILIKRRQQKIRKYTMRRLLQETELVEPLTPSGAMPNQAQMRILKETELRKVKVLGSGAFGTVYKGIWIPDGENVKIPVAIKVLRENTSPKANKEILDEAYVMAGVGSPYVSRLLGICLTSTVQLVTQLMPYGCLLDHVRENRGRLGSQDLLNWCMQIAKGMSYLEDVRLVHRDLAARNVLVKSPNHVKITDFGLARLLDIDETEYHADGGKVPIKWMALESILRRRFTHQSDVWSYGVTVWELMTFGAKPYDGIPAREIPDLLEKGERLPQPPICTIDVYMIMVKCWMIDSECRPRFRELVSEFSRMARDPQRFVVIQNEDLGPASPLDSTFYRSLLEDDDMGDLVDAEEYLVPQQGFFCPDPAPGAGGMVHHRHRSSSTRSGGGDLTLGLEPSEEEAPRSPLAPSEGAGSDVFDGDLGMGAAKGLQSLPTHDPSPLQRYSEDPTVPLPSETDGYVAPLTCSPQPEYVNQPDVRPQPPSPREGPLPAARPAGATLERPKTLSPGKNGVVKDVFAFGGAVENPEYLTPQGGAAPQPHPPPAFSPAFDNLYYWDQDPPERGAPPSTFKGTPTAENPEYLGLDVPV
Assay [3] is described as follows: reduced viability of SK-BR-3 breast cancer cells – cell-based, 24 h, human, pilot screen (AID 572).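 Further: compound exposure lasted between 18 and 24 h rather than exactly 24 h; 100% = carrier-treated control wells.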 The settings on record: SK-BR-3 viability, CellTiter-Glo luminescence, at 10 µM, stronger effect = lower value. (In general: In ATP-based viability assays light output follows the ATP content of the culture.)
The nature of assay [4]: HUVEC growth inhibition – cell-based, human, primary screen (AID 575;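 active means viability at or below 30% in both replicate assays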;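 further: 100% = median of untreated cell wells with 0.1% DMSO on each plate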). The settings on record: HUVEC proliferation, CellTiter-Glo luminescence, 72 h; at 10 µM; stronger effect = lower value. Summed up: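 Material: primary human umbilical vein endothelial cells / Schedule: 72 h exposure, 37 °C, 5% CO2, 30 min RT equilibration / Signal: ATP-based CellTiter-Glo luminescent read / Read-out basis: percent of median DMSO-control luminescence / Control set: 32 DMSO-only cell-control wells (high), 32 MePR drug-control wells (low) per plate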

The nature of assay [5]: H69AR cell proliferation blockers – human, duplicate replicates, primary screen (AID 580;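 active means viability at or under a set limit in both replicates, limit being median viability minus 3 SD, cut at about 48% in these data, passing the limit was not always enough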;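 further: 100% = mean luminescence of untreated wells and 0% = no signal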). The settings on record: H69AR lung tumor cells viability, ATP luminescence, 72 h; at 10 µM; stronger effect = lower value.
Assay [6] in a line: MRP1 drug-resistance reversers in H69AR cells – cell-based, doxorubicin co-treatment, pilot screen (AID 601;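 active means viability loss from added drug above about 55%, and viability with drug at most 40%, in both replicates, limit read from the data, passing the limit was not always enough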). The settings on record: CellTiter-Glo, 72 h, at 10 µM; for differential viability (reversal): stronger effect = higher value.
Assay [7] can be described thus: yeast transport mutant growth inhibition pilot in 384-well plates, post-Golgi transport modulator project (AID 636; in the data active means inhibition above about 31%). The settings on record: absorbance 615 nm, about 18 h, stronger effect = higher value.
Assay [8] is described as follows: growth suppression of yeast trafficking mutant, preliminary HTS, modulators of trafficking downstream of Golgi apparatus project, 1536-format plate, OD 615 nm (AID 637; in the data active means inhibition above about 30%). The settings on record: yeast transport mutant growth, absorbance 615 nm, 18 h; stronger effect = higher value.
Where [9] appears, read: H69AR cells + 2 uM doxorubicin, measured here: viability with 2 uM doxorubicin, stronger effect = lower value.
Setting [10] is: H69AR cells, compound alone cytotoxicity.

With `Cc1ccc(-c2nc(=S)c3c(n2Cc2ccco2)CCCC3)cc1`, the viability is 79% in assay [1]; 79% (inactive) in assay [3]; 86.9% (inactive) in assay [4]; 10.3% (active) in assay [5]; 10.6% in assay [6] (setting [9]); 10.3% in assay [6] (setting [10]). In addition, the Her2 level in assay [2] is 79% (inactive). Further, the differential viability (reversal) in assay [6] (H69AR cells + 2 uM doxorubicin) is -0.31% (inactive). The inhibition in assay [7] was -1.47% (inactive); in assay [8], -5.32% (inactive).
As to `O=C(CCc1nc2ccccc2[nH]1)Nc1ccc2c(c1)OCO2`, the viability in assay [1] was 79%; in assay [3] it was 79% (inactive); in assay [4], 48.6% (inactive); in assay [5] it was 90.8% (inactive); in assay [6] (setting [9]), 93.1%; in assay [6] (setting [10]), 90.8%. In addition, the Her2 level in assay [2] is 126% (inactive). In assay [6] (H69AR cells + 2 uM doxorubicin), the differential viability (reversal) is -2.33% (inactive). Further, the results for the inhibition in assay [7] and in assay [8] were 0.9% (inactive) and -4.33% (inactive), respectively.
`CC(=O)C1=C(O)C(=O)N(Cc2cccnc2)C1c1ccccc1` (stereo not given): the viability is 101% in assay [1]; 101% (inactive) in assay [3]; 97.8% (inactive) in assay [4]; 105% (inactive) in assay [5]; 95.3% in assay [6] (setting [9]); 105% in assay [6] (setting [10]). For the same compound, the Her2 level in assay [2] was 114% (inactive). Also, in assay [6] (H69AR cells + 2 uM doxorubicin), the differential viability (reversal) was 10% (inactive). Moreover, the inhibition in assay [7] was -6.13% (inactive); in assay [8], -1.77% (inactive).
For `CC(C)COC(=O)N(C)c1ccc(C(O)(C(F)(F)F)C(F)(F)F)cc1`, the viability in assay [1] was 102%; in assay [3], 102% (inactive); in assay [4], 93.1% (inactive); in assay [5] it was 89.8% (inactive); in assay [6] (setting [9]) it was 86.4%; in assay [6] (setting [10]) it was 89.8%. Besides, in assay [2], the Her2 level is 95% (inactive). For the same compound, in assay [6] (H69AR cells + 2 uM doxorubicin), the differential viability (reversal) is 3.42% (inactive). The inhibition is -2.57% (inactive) in assay [7] and -8.57% (inactive) in assay [8].
Turning to `O=C(OCc1cc2ccccc2[nH]c1=O)c1ccco1`, the viability in assay [1] was 106%; in assay [3], 106% (inactive); in assay [4] it was 95.9% (inactive); in assay [5] it was 100% (inactive); in assay [6] (setting [9]), 93.3%; in assay [6] (setting [10]), 100%. For the same compound, in assay [2], the Her2 level is 114% (inactive). Further, the differential viability (reversal) in assay [6] (H69AR cells + 2 uM doxorubicin) was 6.74% (inactive). Further, the inhibition in assay [7] is -1.43% (inactive); in assay [8] it was -6.67% (inactive).
In the case of `COC(=O)c1sc(S(=O)(=O)NCc2cccs2)c(C(=O)OC)c1C`, the viability is 84% in assay [1]; 84% (inactive) in assay [3]; 85.8% (inactive) in assay [4]; 92.3% (inactive) in assay [5]; 84.9% in assay [6] (setting [9]); 92.3% in assay [6] (setting [10]). Besides, the Her2 level in assay [2] was 93% (inactive). In addition, the differential viability (reversal) in assay [6] (H69AR cells + 2 uM doxorubicin) is 7.38% (inactive). Also, the inhibition is -8.24% (inactive) in assay [7] and 4.26% (inactive) in assay [8].
In the case of `Cc1cc(N2C(=O)C3C4C=CC(C4)C3C2=O)ccc1Br` (stereo not given), the viability was 107% in assay [1]; 107% (inactive) in assay [3]; 87.8% (inactive) in assay [4]; 101% (inactive) in assay [5]; 89.3% in assay [6] (setting [9]); 101% in assay [6] (setting [10]). In assay [2], the Her2 level was 99.5% (inactive). Further, the differential viability (reversal) in assay [6] (H69AR cells + 2 uM doxorubicin) is 11.6% (inactive). Besides, the inhibition in assay [7] is -6.58% (inactive); in assay [8] it was -5.4% (inactive).
For `CCOC(=O)c1[nH]c2ccccc2c1NC(=O)C(C)(C)C`, the viability in assay [1] was 102%; in assay [3] it was 102% (inactive); in assay [4], 80.6% (inactive); in assay [5] it was 96.6% (inactive); in assay [6] (setting [9]) it was 94.2%; in assay [6] (setting [10]), 96.6%. In addition, in assay [2], the Her2 level is 96% (inactive). Besides, in assay [6] (H69AR cells + 2 uM doxorubicin), the differential viability (reversal) was 2.35% (inactive). Further, the inhibition in assay [7] is -5.33% (inactive); in assay [8], 1.67% (inactive).
For the compound `CC1(C)CC(=O)C(C(=O)CCCCC(=O)C2C(=O)CC(C)(C)CC2=O)C(=O)C1`, the viability was 99.5% in assay [1]; 99.5% (inactive) in assay [3]; 98.4% (inactive) in assay [4]; 95.1% (inactive) in assay [5]; 88.2% in assay [6] (setting [9]); 95.1% in assay [6] (setting [10]). In addition, the Her2 level in assay [2] was 158% (inactive). Also, the differential viability (reversal) in assay [6] (H69AR cells + 2 uM doxorubicin) is 6.97% (inactive). The inhibition in assay [7] was 0.53% (inactive); in assay [8] it was -0.5% (inactive).
As for `O=C(CCN1C(=O)C2C3C=CC(C3)C2C1=O)N1CCN(c2ccccc2Cl)CC1` (stereo not given), the viability in assay [1] was 97%; in assay [3] it was 97% (inactive); in assay [4], 82.3% (inactive); in assay [5], 96% (inactive); in assay [6] (setting [9]), 87.8%; in assay [6] (setting [10]), 96%. Besides, the Her2 level in assay [2] is 89.5% (inactive). For the same compound, the differential viability (reversal) in assay [6] (H69AR cells + 2 uM doxorubicin) was 8.21% (inactive). Moreover, the inhibition in assay [7] was -5% (inactive); in assay [8], -3.17% (inactive).
In the case of `CC(C)N(C(=O)COC(=O)c1ccc(O)cc1)C(C)C`, the viability in assay [1] is 96.5%; in assay [3], 96.5% (inactive); in assay [4], 88.3% (inactive); in assay [5], 97.6% (inactive); in assay [6] (setting [9]), 87.8%; in assay [6] (setting [10]), 97.6%. For the same compound, the Her2 level in assay [2] was 87.5% (inactive). Moreover, in assay [6] (H69AR cells + 2 uM doxorubicin), the differential viability (reversal) is 9.85% (inactive). The inhibition in assay [7] is 0.39% (inactive); in assay [8] it was -0.16% (inactive).
As for `COc1ccc(Cl)cc1N1CC(c2nc3ccccc3[nH]2)CC1=O` (stereo not given), the viability was 97.5% in assay [1]; 97.5% (inactive) in assay [3]; 98% (inactive) in assay [4]; 104% (inactive) in assay [5]; 96.3% in assay [6] (setting [9]); 104% in assay [6] (setting [10]). In addition, the Her2 level in assay [2] was 104% (inactive). The differential viability (reversal) in assay [6] (H69AR cells + 2 uM doxorubicin) was 7.82% (inactive). In addition, the inhibition was -3.21% (inactive) in assay [7] and 2.17% (inactive) in assay [8].
On to `Cc1c(C(=O)NCc2cccnc2)sc2ncn(CC(=O)N3CCCCC3C)c(=O)c12` (stereo not given), for which the viability was 98% in assay [1]; 98% (inactive) in assay [3]; 102% (inactive) in assay [4]; 97% (inactive) in assay [5]; 95.8% in assay [6] (setting [9]); 97% in assay [6] (setting [10]). Besides, the Her2 level in assay [2] was 88.5% (inactive). In assay [6] (H69AR cells + 2 uM doxorubicin), the differential viability (reversal) was 1.24% (inactive). For the same compound, the figures for the inhibition in assay [7] and in assay [8] were -0.79% (inactive) and 1.61% (inactive), respectively.
With `CCCOC(=O)CSc1nc(N)c(C#N)c(CC)c1C#N`, the viability in assay [1] was 99.5%; in assay [3] it was 99.5% (inactive); in assay [4], 105% (inactive); in assay [5] it was 94.6% (inactive); in assay [6] (setting [9]) it was 93.9%; in assay [6] (setting [10]), 94.6%. Besides, the Her2 level in assay [2] is 116% (inactive). Moreover, the differential viability (reversal) in assay [6] (H69AR cells + 2 uM doxorubicin) is 0.73% (inactive). Besides, the inhibition in assay [7] is 2% (inactive); in assay [8], 0.16% (inactive).

The term viability denotes a read-out of living cells in per cent, often relative to untreated cells. The inhibition is the drop in the measured response relative to a control, in per cent.

Source of the values: PubChem BioAssay.
